# Laboratory results: ChEMBL document CHEMBL1152649, “Synthesis, cytotoxicity and human telomerase inhibition activities of a series of 1,2-heteroannelated anthraquinones and anthra[1,2-d]imidazole-6,11-dione homologues” (2009)
# Experiments:
# Assay type in all cases: functional
# [1] = tested on: MOLT-4; experiment: Growth inhibition of human MOLT4 cells
# Method in brief: (§1)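 NCI 60 cancer cell line screen run per the Developmental Therapeutics Program protocol. Dose–response curves were plotted against log10 drug concentration for each cell line within its subpanel, and mean graph midpoint values were calculated.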
# [2] = tested on: HCT-15; experiment: Growth inhibition of human HCT15 cells; method in brief: as §1
# [3] = tested on: UACC-62; experiment: Growth inhibition of human UACC62 cells
# Method in brief: (§2)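 Assayed in the NCI 60 human cancer cell line panel under the Developmental Therapeutics Program protocol. For each line, dose–response curves were plotted against log10 drug concentration. In the one-dose screen at 10^-5 M, growth was given as percent of untreated control cells, and mean graph midpoint values were averaged.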
# [4] = tested on: NCI-H460; experiment: Growth inhibition of human NCI-H460 cells; method in brief: as §1
# [5] = tested on: HCC 2998; experiment: Growth inhibition of human HCC2998 cells; method in brief: as §1
# [6] = tested on: NCI-H322M; experiment: Growth inhibition of human NCI-H322M cells; method in brief: as §1
# [7] = tested on: DU-145; experiment: Growth inhibition of human DU145 cells; method in brief: as §1
# [8] = tested on: CCRF-CEM; experiment: Growth inhibition of human CCRF-CEM cells; method in brief: as §1
# [9] = tested on: MDA-MB-435; experiment: Growth inhibition of human MDA-MB-435 cells; method in brief: as §1
# [10] = tested on: SK-MEL-28; experiment: Growth inhibition of human SK-MEL-28 cells; method in brief: as §2
# [11] = tested on: T47D; experiment: Growth inhibition of human T47D cells; method in brief: as §2
# [12] = tested on: SW-620; experiment: Growth inhibition of human SW620 cells; method in brief: as §2
# [13] = tested on: SNB-75; experiment: Growth inhibition of human SNB75 cells; method in brief: as §2
# [14] = tested on: SN12C; experiment: Growth inhibition of human SN12C cells; method in brief: as §2
# [15] = tested on: COLO 205; experiment: Growth inhibition of human COLO205 cells; method in brief: as §1
# [16] = tested on: MDA-MB-468; experiment: Antiproliferative activity against human MDA-MB-468 cells assessed as cell growth at 10 uM; details: read-out: Activity
# Method in brief: (§3)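 NCI 60 cell line panel, single-dose screen (10^-5 M) run by the developmental therapeutics program protocol. Results are given as growth percent of treated cells relative to untreated control cells for each line.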
# [17] = tested on: SK-MEL-2; experiment: Growth inhibition of human SK-MEL-2 cells; method in brief: as §2
# [18] = tested on: A549; experiment: Growth inhibition of human A549 cells; method in brief: as §1
# [19] = tested on: SNB-19; experiment: Growth inhibition of human SNB19 cells; method in brief: as §2
# [20] = tested on: NCI/ADR-RES; experiment: Growth inhibition of human NCI/ADR-RES cells; method in brief: as §1
# [21] = tested on: Malme-3M; experiment: Growth inhibition of human MALME-3M cells; method in brief: as §1
# [22] = tested on: MCF7; experiment: Growth inhibition of human MCF7 cells; method in brief: as §1
# [23] = tested on: UACC-257; experiment: Growth inhibition of human UACC257 cells; method in brief: as §2
# [24] = tested on: K562; experiment: Growth inhibition of human K562 cells; method in brief: as §1
# [25] = tested on: M14; experiment: Growth inhibition of human M14 cells; method in brief: as §1
# [26] = tested on: OVCAR-5; experiment: Growth inhibition of human OVCAR5 cells; method in brief: as §1
# [27] = tested on: SF-268; experiment: Growth inhibition of human SF268 cells; method in brief: as §2
# [28] = tested on: NCI-H23; experiment: Growth inhibition of human NCI-H23 cells; method in brief: as §1
# [29] = tested on: MDA-MB-231; experiment: Growth inhibition of human MDA-MB-231 cells; method in brief: as §1
# [30] = tested on: IGROV-1; experiment: Antiproliferative activity against human IGROV1 cells assessed as cell growth at 10 uM; details: read-out: Activity; method in brief: as §3
# [31] = tested on: A498; experiment: Growth inhibition of human A498 cells; method in brief: as §1
# [32] = tested on: OVCAR-8; experiment: Growth inhibition of human OVCAR8 cells; method in brief: as §1
# [33] = tested on: IGROV-1; experiment: Growth inhibition of human IGROV1 cells; method in brief: as §1
# [34] = tested on: SF-295; experiment: Growth inhibition of human SF295 cells; method in brief: as §2
# [35] = tested on: SK-MEL-5; experiment: Growth inhibition of human SK-MEL-5 cells; method in brief: as §2
# [36] = tested on: HL-60(TB); experiment: Growth inhibition of human HL-60(TB) cells
# Method in brief: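 NCI 60-cell-line panel run under the Developmental Therapeutics Program protocol. Dose-response curves are plotted against log10 drug concentration for each cell line within its subpanel, and GI50 is read from these curves.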
# [37] = tested on: HT-29; experiment: Growth inhibition of human HT-29 cells; method in brief: as §1
# [38] = tested on: NCI-H226; experiment: Growth inhibition of human NCI-H226 cells; method in brief: as §1
# [39] = read-out: LC50 (the source's name)
structure (smiles),measurement,setting,value
O=C1c2ccccc2C(=O)c2c1ccc1nccnc21,GI50,[1],3.65 µM
same,TGI,[1],> 100 µM
same,CC50,[1]; [39],> 100 µM
same,GI50,[2],4.63 µM
same,TGI,[2],84.3 µM
same,CC50,[2]; [39],> 100 µM
same,GI50,[3],13.3 µM
same,TGI,[3],56.1 µM
same,CC50,[3]; [39],> 100 µM
same,GI50,[4],2.01 µM
same,TGI,[4],26.9 µM
same,CC50,[4]; [39],> 100 µM
same,GI50,[5],1.4 µM
same,TGI,[5],83.5 µM
same,CC50,[5]; [39],> 100 µM
same,GI50,[6],16.3 µM
same,TGI,[6],96.1 µM
same,CC50,[6]; [39],> 100 µM
same,GI50,[7],11.4 µM
same,TGI,[7],34.3 µM
same,CC50,[7]; [39],> 100 µM
same,GI50,[8],2.46 µM
same,TGI,[8],> 100 µM
same,CC50,[8]; [39],> 100 µM
same,GI50,[9],11.1 µM
same,TGI,[9],23.7 µM
same,CC50,[9]; [39],50.4 µM
same,GI50,[10],21 µM
same,TGI,[10],91.1 µM
same,CC50,[10]; [39],> 100 µM
same,GI50,[11],12.6 µM
same,LC50,[11],> 100 µM
same,TGI,[11],75.1 µM
same,GI50,[12],1.71 µM
same,TGI,[12],30.8 µM
same,CC50,[12]; [39],> 100 µM
same,GI50,[13],11.9 µM
same,TGI,[13],> 100 µM
same,CC50,[13]; [39],> 100 µM
same,GI50,[14],13.2 µM
same,TGI,[14],92.7 µM
same,CC50,[14]; [39],> 100 µM
same,GI50,[15],3.4 µM
same,TGI,[15],28.4 µM
same,CC50,[15]; [39],> 100 µM
same,growth at 10 µM,[16],75.3%
same,GI50,[17],12.7 µM
same,TGI,[17],55.9 µM
same,CC50,[17]; [39],> 100 µM
same,GI50,[18],4.53 µM
same,TGI,[18],> 100 µM
same,CC50,[18]; [39],> 100 µM
same,GI50,[19],13.4 µM
same,TGI,[19],> 100 µM
same,CC50,[19]; [39],> 100 µM
same,GI50,[20],5.68 µM
same,TGI,[20],> 100 µM
same,CC50,[20]; [39],> 100 µM
same,GI50,[21],4.48 µM
same,TGI,[21],20.7 µM
same,CC50,[21]; [39],70.8 µM
same,GI50,[22],0.72 µM
same,TGI,[22],29.8 µM
same,CC50,[22]; [39],> 100 µM
same,GI50,[23],13 µM
same,TGI,[23],68.3 µM
same,CC50,[23]; [39],> 100 µM
same,GI50,[24],0.07 µM
same,LC50,[24],> 100 µM
same,TGI,[24],> 100 µM
same,GI50,[25],5.14 µM
same,TGI,[25],> 100 µM
same,CC50,[25]; [39],> 100 µM
same,GI50,[26],29.3 µM
same,TGI,[26],> 100 µM
same,CC50,[26]; [39],> 100 µM
same,GI50,[27],4.98 µM
same,TGI,[27],> 100 µM
same,CC50,[27]; [39],> 100 µM
same,GI50,[28],12 µM
same,TGI,[28],70.3 µM
same,CC50,[28]; [39],> 100 µM
same,GI50,[29],19.1 µM
same,LC50 (concentration killing 50% of cells),[29],> 100 µM
same,TGI,[29],> 100 µM
same,growth at 10 µM,[30],3.44%
same,GI50,[31],9.31 µM
same,TGI,[31],50.3 µM
same,CC50,[31]; [39],> 100 µM
same,GI50,[32],5.07 µM
same,TGI,[32],> 100 µM
same,CC50,[32]; [39],> 100 µM
same,GI50,[33],2.55 µM
same,TGI,[33],35.9 µM
same,CC50,[33]; [39],> 100 µM
same,GI50,[34],4.35 µM
same,TGI,[34],32.3 µM
same,CC50,[34]; [39],> 100 µM
same,GI50,[35],3.93 µM
same,TGI,[35],17.1 µM
same,CC50,[35]; [39],44.4 µM
same,GI50,[36],0.68 µM
same,TGI,[36],11.5 µM
same,CC50,[36]; [39],83.7 µM
same,GI50,[37],7.01 µM
same,TGI,[37],> 100 µM
same,CC50,[37]; [39],> 100 µM
same,GI50,[38],16.6 µM
same,TGI,[38],95.2 µM
same,CC50,[38]; [39],> 100 µM
N#Cc1ccc(-c2nc3ccc4c(c3[nH]2)C(=O)c2ccccc2C4=O)cc1,growth at 10 µM,[16],95%
same,growth at 10 µM,[30],66.3%
